≈ marks a conversion by molar mass, not a printed value. Where “and” joins values, the source holds several entries; their conditions need not be identical. Identical values can stand only once.
Assays:
[1] = test system: Human alphaherpesvirus 2; experiment: In vitro antiviral activity in secondary cultures of rabbit kidney cells infected with HSV type 2 strain MS; assay type: functional
Outline: (§1)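 Scored as a virus rating (VR) from inhibition of CPE caused by HSV-1 strain 377 or HSV-2 strain MS in secondary rabbit kidney cultures or Vero cells. VR ≥1.0 means definite activity, 0.5-0.9 marginal to moderate, and <0.5 usually none. Ranges are pooled from several tests.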

[2] = test system: Human alphaherpesvirus 2; experiment: Concentration required to inhibit HSV type 2 strain MS induced cytopathogenic affects by 50%; assay type: functional
Outline: (§2)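 Inhibition of cytopathogenic effect caused by HSV-1 strain 377 or HSV-2 strain MS, replicating in secondary rabbit kidney cell cultures or in Vero cells. MIC₅₀ is the concentration giving 50% inhibition of virus-induced CPE. Ranges are pooled from several tests in either host cell type.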

[3] = test system: Mus musculus; experiment: Antineoplastic activity of compound in mice inoculated with 10e 5 L1210 leukemia cells was measured as T/C after ip administration of 100 […]; assay type: functional
Outline: (§3)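 L1210 leukemia, 10⁵ cells inoculated intraperitoneally into mice on day 0, following NCI protocols. Compound given intraperitoneally as a solution or suspension once daily on days 1-9. T/C % compares lifespan of treated mice with untreated leukemic control mice.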

[4] = test system: L1210; experiment: Antineoplastic activity of compound in mice inoculated with 10e 5 L1210 leukemia cells was measured as weight change after ip administration of 100 […]; assay type: functional, Mus musculus
Outline: (§4)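 Mice received 10⁵ L1210 leukemia cells ip on day 0, then compound ip as a solution or suspension q.d. days 1-9, following NCI protocols. Weight-change difference is the mean weight change of treated mice minus that of untreated leukemic controls, both measured on day 5.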

[5] = test system: L1210; experiment: Antineoplastic activity of compound in mice inoculated with 10e 5 L1210 leukemia cells was measured as weight change after ip administration of 200 […]; assay type: functional, Mus musculus; outline: as §4
[6] = test system: Human alphaherpesvirus 1; experiment: Concentration required to inhibit HSV type 1 strain 377 induced cytopathogenic affects by 50%; assay type: functional; outline: as §2
[7] = Compound was evaluated for cytotoxicity to KB cells (derived from human epidermoid carcinoma); assay type: cell-based; conditions: read-out: ED50 (the source's name)
Outline: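 KB cells grown in culture and tested under the National Cancer Institute cytotoxicity protocol. The value is reported as ED50 in mcg/mL.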

[8] = test system: Mus musculus; experiment: Antineoplastic activity of compound in mice inoculated with 10e 5 L1210 leukemia cells was measured as T/C after ip administration of 200 […]; assay type: functional; outline: as §3
[9] = test system: Human alphaherpesvirus 1; experiment: In vitro antiviral activity in secondary cultures of rabbit kidney cells infected with HSV type 1 strain 377; assay type: functional; outline: as §1
[10] = test system: Human alphaherpesvirus 1; experiment: Concentration required to inhibit HSV type 1 strain HF induced cytopathogenic affects by 50%; assay type: functional
[11] = test system: Human alphaherpesvirus 1; experiment: In vitro antiviral activity in secondary cultures of rabbit kidney cells infected with HSV type 1 strain HF; assay type: functional
[12] = test system: Vaccinia virus; experiment: In vitro for antiviral activity in secondary cultures of rabbit kidney cells infected with vaccinia virus; assay type: functional, Orthopoxvirus vaccinia
[13] = test system: Mus musculus; experiment: Antineoplastic activity of compound in mice inoculated with 10e 5 L1210 leukemia cells was measured as T/C after ip administration of 200 mg/kg; assay type: functional; conditions: route intraperitoneal; outline: as §3
[14] = test system: L1210; experiment: Antineoplastic activity of compound in mice inoculated with 10e 5 L1210 leukemia cells was measured as weight change after ip administration of 100 mg/kg; assay type: functional, Mus musculus; conditions: route intraperitoneal; outline: as §4
[15] = test system: L1210; experiment: Antineoplastic activity of compound in mice inoculated with 10e 5 L1210 leukemia cells was measured as weight change after ip administration of 200 mg/kg; assay type: functional, Mus musculus; conditions: route intraperitoneal; outline: as §4
[16] = test system: Mus musculus; experiment: Antineoplastic activity of compound in mice inoculated with 10e 5 L1210 leukemia cells was measured as T/C after ip administration of 100 mg/kg; assay type: functional; conditions: route intraperitoneal; outline: as §3
[17] = Human alphaherpesvirus 1, read-out: MIC50

## Nc1nc(O)c2nnn(C3CC(O)C(CO)C3)c2n1 (configuration not stated)
[1]
  Virus rating: 2.1
[2]
  MIC50: 6.9 µg/mL (≈ 25.9 µM)
[3]
  T/C: 100%
[4]
  Weight change: -2.4 g
[5]
  Weight change: -3.2 g
[6]; [17]
  MIC50: 0.6 µg/mL (≈ 2.25 µM)
[7]
  CC50: > 100 µg/mL
[8]
  T/C: 104%
[9]
  Virus rating: 4.2

## Nc1ccn([C@@H]2C[C@H](CO)[C@@H](O)[C@H]2O)c(=O)n1 (stereo in doubt; form 1)
[10]
  MIC50: 93 µg/mL and <32 µg/mL

## Nc1ncnc2c1ncn2[C@@H]1C[C@H](CO)[C@@H](O)[C@@H]1O
[11]
  Virus rating: 2.2 and 3.5
[12]
  Virus rating: 1.5 and 1.7

## Nc1nc(Cl)c2ncn(C3CC(O)C(CO)C3)c2n1 (configuration not stated)
[1]
  Virus rating: 2
[2]
  MIC50: 37 µg/mL (≈ 130 µM)
[3]
  T/C: 106%
[4]
  Weight change: -1 g
[5]
  Weight change: -2.2 g
[6]; [17]
  MIC50: 8.1 µg/mL (≈ 28.5 µM)
[7]
  CC50: 62 µg/mL (≈ 219 µM)
[8]
  T/C: 106%
[9]
  Virus rating: 1.9

## Nc1nc(S)c2ncn(C3CC(O)C(CO)C3)c2n1 (configuration not stated)
[1]
  Virus rating: 1.7
[2]
  MIC50: 32 µg/mL (≈ 114 µM)
[3]
  T/C: 91%
[4]
  Weight change: -0.2 g
[5]
  Weight change: 0.5 g
[6]; [17]
  MIC50: < 3.2 µg/mL
[7]
  CC50: > 100 µg/mL
[8]
  T/C: 108%
[9]
  Virus rating: 4.9

## Nc1nc(N)c2nnn(C3CC(O)C(CO)C3)c2n1 (configuration not stated)
[1]
  Virus rating: 2.3
[2]
  MIC50: 10 µg/mL (≈ 37.7 µM)
[13]
  T/C: 92%
[14]
  Weight change: -0.7 g
[15]
  Weight change: -1.1 g
[16]
  T/C: 96%
[6]
  MIC50: 2 µg/mL (≈ 7.54 µM)
[6]; [17]
  MIC50: < 3.2 µg/mL
[7]
  CC50: > 100 µg/mL
[9]
  Virus rating: 4 and 4.4

## Nc1nc(O)c2ncn([C@@H]3C[C@H](CO)[C@@H](O)C3)c2n1
[1]
  Virus rating: 3.7
[2]
  MIC50: 0.8 µg/mL (≈ 3.02 µM)
[3]
  T/C: 96%
[4]
  Weight change: -3.7 g
[6]; [17]
  MIC50: < 0.3 µg/mL
[7]
  CC50: 95 µg/mL (≈ 358 µM)
[9]
  Virus rating: >=4.6

From ChEMBL document CHEMBL1122513, “Synthesis and antiviral activity of carbocyclic analogues of 2'-deoxyribofuranosides of 2-amino-6-substituted-purines and of 2-amino-6-substituted-8-azapurines” (J Med Chem, 1984)
